Source: PubChem
SKKanGAS inh: blocks kanamycin growth of S. pyogenes SKKanGAS strain; BacTiter-Glo, 6 h; inhibition, % at 7.5 µM; 300,000 tested, 1.3% active;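 active means mean replicate score, as percent of positive control median, at least 50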;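 further: strain carries kanamycin resistance gene driven by streptokinase promoter and grows in 40 µg/ml kanamycin; loss of luminescence reflects streptokinase promoter inhibition or plain growth inhibition; 0% = median of DMSO wells and 100% = positive control at its reference dose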
T cruzi repl: blocks replication of Trypanosoma cruzi. T. cruzi beta-gal in NIH3T3, luminescence, 90 h. 300,000 tested, 1.4% active. inhibition, % (test concentration not listed);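 active means mean inhibition across valid replicates above about 55%, limit read from the data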;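 further: signal also drops with host cell toxicity which is not excluded here; 0% = plate median of DMSO wells and 100% = zero luminescence signal; higher percent means less beta-gal luminescence so fewer parasites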
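System: NIH/3T3 fibroblasts plus reporter T. cruzi. Medium: DMEM plus 2% FBS. Probe or stimulus: 5000 reporter trypomastigotes per well. Compound: single 50 nL compound addition per well in DMSO. Incubation: co-culture of at least 90 h after 3 h attachment. Detection: GalScreen β-gal luminescence, detergent lysis, 60 min. Evaluation: parasite load inhibition, %.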
Calb FLC: C. albicans growth modulation with fluconazole. C. albicans CaCi-2 (fluconazole-resistant clinical isolate) + fluconazole, Alamar Blue growth, 48 h. 300,000 tested, 0.57% active. growth inhibition, % (no concentration beside the values);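 active means growth inhibition above about 58% in most replicates, limit read from the data, passing the limit was not always enough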;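 further: all wells also contain fluconazole at 8 µg/ml as a sub-toxic cotreatment; 0% = median of DMSO wells and 100% = median of geldanamycin control wells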
Mdm2-MdmX inh: human Mdm2/MdmX binding inhibition; 330,000 tested, 3% active; AID 485346; inhibition, % at 8 µM; O15151+Q00987; SaOS-2 split-luciferase Mdm2/MdmX complementation, luminescence;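 active means inhibition of at least 50% at 8 µM in the primary screen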
Target sequence (O15151 whole entry, looked up): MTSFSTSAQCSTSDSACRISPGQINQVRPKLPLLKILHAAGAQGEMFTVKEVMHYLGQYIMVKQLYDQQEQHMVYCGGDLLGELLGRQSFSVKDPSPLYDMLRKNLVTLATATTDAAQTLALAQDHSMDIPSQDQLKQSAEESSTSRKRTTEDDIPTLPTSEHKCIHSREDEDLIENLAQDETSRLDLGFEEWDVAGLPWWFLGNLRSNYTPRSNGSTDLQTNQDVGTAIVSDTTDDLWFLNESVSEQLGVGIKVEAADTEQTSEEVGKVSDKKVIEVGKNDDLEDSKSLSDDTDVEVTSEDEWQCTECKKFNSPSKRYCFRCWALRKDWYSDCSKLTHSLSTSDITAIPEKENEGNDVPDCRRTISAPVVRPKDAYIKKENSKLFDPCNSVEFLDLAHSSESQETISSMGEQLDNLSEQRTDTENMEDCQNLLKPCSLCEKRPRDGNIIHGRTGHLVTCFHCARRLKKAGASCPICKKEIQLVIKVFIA
Target sequence (Q00987 whole entry, looked up): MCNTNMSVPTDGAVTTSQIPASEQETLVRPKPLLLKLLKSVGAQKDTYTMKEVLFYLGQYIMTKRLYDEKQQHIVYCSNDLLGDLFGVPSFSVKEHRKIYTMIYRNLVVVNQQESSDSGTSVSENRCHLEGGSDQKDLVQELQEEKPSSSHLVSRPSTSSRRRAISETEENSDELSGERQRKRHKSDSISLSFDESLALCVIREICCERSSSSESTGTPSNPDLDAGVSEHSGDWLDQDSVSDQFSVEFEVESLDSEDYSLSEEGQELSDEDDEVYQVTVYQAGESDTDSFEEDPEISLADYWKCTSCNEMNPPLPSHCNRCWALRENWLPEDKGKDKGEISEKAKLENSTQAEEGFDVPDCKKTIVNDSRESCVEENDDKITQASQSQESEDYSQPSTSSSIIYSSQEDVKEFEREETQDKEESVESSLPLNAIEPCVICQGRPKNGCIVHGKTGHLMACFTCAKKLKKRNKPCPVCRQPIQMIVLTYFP
CSC inhib: cancer stem cell inhibition | cancer stem cell-like cells viability, luminescence | inhibition, % at 7.5 µM | 300,000 tested, 1.1% active; in the data active means inhibition above about 75%; tested in HMLE shEcad cells
Beta apoptosis: beta cell apoptosis inhibition; INS-1E cytokine-induced death, ATP luminescence, 48 h; percent of positive-control rescue, neutral wells zero; protection from apoptosis, % (concentration not given with the values); 300,000 tested, 0.8% active; AID 435005;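 active means Every replicate reaches about 75%, or at least half do and their mean reaches it too, limit read from the data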;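 further: 0% = cytokine-treated negative control wells and 100% = positive control rescue; higher means more ATP so stronger rescue from cytokine killing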
Mdm2 MdmX conf: human Mdm2/MdmX binding inhibition, confirmed; 10,000 tested, 55% active; shares compounds with Mdm2-MdmX inh; inhibition, % at 8 µM; luminescent assay; in the data active means inhibition above about 40%
Full FLuc ctr: inhibits full-length luciferase, flagging false Mdm2/MdmX hits | 6,200 tested, 77% active | inhibition, % at 8 µM | AID 504607 | SaOS-2 full-length luciferase counterscreen, luminescence | shares compounds with Mdm2-MdmX inh;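 active means mean inhibition at 8 µM reaching about 37%, which flags the compound as non-specific, limit read from the data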;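 further: p53-null SaOS-2 cells with luciferase driven by a doxycycline-inducible promoter; compound on cells about two nights before reading with doxycycline added after day one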
* = called active by the depositor; x = no result given. Only some compounds are listed: those with a hit (about 5.7% of all), similar ones and a draw of the others.

SMILES	SKKanGAS inh	T cruzi repl	Calb FLC	Mdm2-MdmX inh	CSC inhib	Beta apoptosis	Mdm2 MdmX conf	Full FLuc ctr
COc1ccc2c(c1)O[C@H](c1ccc3c(c1)OCO3)[C@@H](O)C2=O	0	-26	-1	50*	34	25	-10	x
CC(=O)c1c(C)oc2ccc(N(C(C)=O)S(=O)(=O)c3ccc(Cl)c([N+](=O)[O-])c3)cc12	9	-3	-3	98*	35	-9	95*	57*
CC#CCN1c2ccccc2[C@]23C[C@@H](C(=O)OC)N(C(=O)c4ccc(Br)cc4)C2=NC(C(=O)OC)=C(C(=O)OC)[C@H]13	3	-2	14	96*	40	-5	76*	68*
NS(=O)(=O)c1ccc2nc(NC(=O)c3ccc4c(c3)OCCO4)sc2c1	-2	-1	x	76*	1	-8	24	x
CC(=O)OCC(=O)NCC(=O)c1c[nH]c2ccccc12	-1	-15	15	22	-11	6	x	x
C[C@]12CC[C@H](O)CC1=CCC1C2CC[C@@]2(C)C1CC[C@@H]2NC(=O)[C@@H](N)Cc1ccccc1 (stereo not given in full)	x	x	x	68*	-6	-1	23	x
COc1ccc(-c2cc(C(F)(F)F)nc(S(=O)(=O)CCCC(=O)Nc3cccc(O)c3)n2)cc1OC	7	-41	25	73*	x	x	36	x
CCOC(=O)N1CCC(=NNC(=O)c2ccccc2F)CC1	x	x	x	x	5	2	x	x
COc1ccc2c(Cn3cnc4cc([N+](=O)[O-])ccc4c3=O)cc(=O)oc2c1	7	28	0	60*	65	2	73*	20
O=C(NNC(=O)c1cc(Br)ccc1O)c1csc(N2CCOCC2)n1	x	x	x	64*	x	10	44*	59*
CCCCN(CC)CCNC(=S)Nc1ccc2nc(N3CCN(C)CC3)cc(C)c2c1	-2	64*	-3	67*	71	0	45*	75*
O=C(NCCCN1CCCC1)c1ccc2c(Cl)c3c(nc2c1)CCCC3	5	48	19	72*	7	-1	51*	45*
CCn1c(=O)cc(SCC(=O)NCc2ccc(C)o2)c2ccccc21	-2	-1	2	60*	x	-17	37	x
CC1=C(C(=O)OCc2ccc3c(c2)OCO3)C(c2cccc([N+](=O)[O-])c2)NC(=O)N1 (stereo not given)	-2	2	-15	50	8	-1	70*	45*
O=C(NC(=S)Nc1cccc2cnccc12)c1ccccc1	-5	4	-2	61*	-11	-8	34	x
Cn1c(CSc2nc3ccccc3n2C)nc2ccccc21	-6	3	26	15	x	6	x	x
COc1ccccc1N1CCN(S(=O)(=O)c2ccc(-c3cnc(C4CC4)o3)cc2)CC1	18	8	1	26	-3	5	x	x
CCOc1ccc(CN(C)C(=O)CCl)cc1	0	5	-3	56*	-12	2	22	x
Cc1nn(C2CCS(=O)(=O)C2)c(C)c1CN(C)C(=O)c1ccccc1 (stereo not given)	x	x	x	9	x	-1	x	x
CCOC(=O)C(C)C(C)=O (stereo not given)	x	x	x	-5	-14	-4	x	x
Cc1ccc(C(=O)c2nc(C(=O)NCCO)nc3ccccc23)cc1	x	x	x	-4	5	-18	x	x
Cc1cc(CN(C)C(=O)CC2C(=O)NCCN2Cc2ccc(-c3ccccc3)cc2)on1 (stereo not given)	3	13	0	3	-6	-5	x	x
NCC(c1ccc(Cl)cc1Cl)c1c[nH]c2ccccc12 (stereo not given)	0	-6	80*	65*	95*	38	33	x
COc1cccc(/C=N/Nc2ccc(C(=O)O)cc2)c1O	27	3	11	54*	25	21	24	x
CC(C)NC(=S)N/N=C/c1ccc(C(C)(C)C)cc1	-8	35	47	4	43	6	x	x
CC1=CC(C)(C)N(C(=O)CSc2nnc(C)s2)c2ccc(C)cc21	-1	-9	15	-10	-8	-12	x	x
CCN(CC)c1ccc(-c2nn3c(-c4ccccc4OC)nnc3s2)cc1	56*	42	48	76*	93*	57	65*	73*
